The source of these data is ChEMBL document CHEMBL1122841, “Structure-activity relationships among benextramine-related tetraamine disulfides at peripheral alpha-adrenoreceptors” (J Med Chem, 1985).

For orientation: IC50 means the concentration that gives 50% inhibition.

In one experiment the target is Adrenergic receptor alpha. Kind of experiment: Inhibitory activity against alpha adrenergic receptor in rat.
Take `COc1ccccc1CNCCCCCCNCCSSCCNCCCCCCNCc1ccccc1OC` [BENEXTRAMINE]: the IC50 was found to be 4.02 µM.

A further experiment deals with Adrenergic receptor alpha. Kind of experiment: Inhibitory activity against alpha adrenergic receptor. It counts as protein assay.
As for `c1c[nH]c(CNCCCCCCNCCSSCCNCCCCCCNCc2ccc[nH]2)c1`, the IC50 stood at 0.9 µM.

For a further experiment, the species on record is Rattus norvegicus. Kind of experiment: Antimuscarinic activity against carbachol induced response in rat jejunum. The class given is functional. In short, it runs like this: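 Rat jejunum under 1.0 g tension in the same PSS, stabilised with submaximal agonist doses. Cumulative carbachol curves used about 3-fold steps and force-transducer recording. After about 15 min rest, antagonist (10–100 µM) was incubated 30 min and the curve repeated. Dose ratios were taken before and after a 30-min wash; mean ± SEM of 5–6 observations.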
For the compound `COc1ccccc1CNCCCCCCNCCSSCCNCCCCCCNCc1ccccc1OC` [BENEXTRAMINE], the Kb worked out at 2.01 µM.
In the case of `c1c[nH]c(CNCCCCCCNCCSSCCNCCCCCCNCc2ccc[nH]2)c1`, the Kb was found to be 5.25 µM.

Another experiment addresses Adrenergic receptor alpha (Rattus norvegicus) (UniProt P15823+P23944+P43140+P22086+P19328+P22909). Kind of experiment: Antagonistic blocking activity at alpha adrenergic receptor by NE induced contractions of the epididymal portion of isolated rat vas deferens at the dose of 20 uM. It counts as functional, tissue-based. Also on record: scale not given: the % may be the effect or the level left. In short, it runs like this: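 Epididymal portion of isolated rat vas deferens under 1.0 g tension in PSS (mM: NaCl 118, KCl 4.7, CaCl2 2.52, MgCl2 3.57, KH2PO4 1.54, NaHCO3 12.5, glucose 11.1). Antagonist at 20 µM for 30 min, then 30-min wash. Value is the percent decrease of maximum contraction to 100 µM NE versus control, mean ± SEM; n = 3–7.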
In turn, `COc1cc(CNCCCCCCNCCSSCCNCCCCCCNCc2cc(OC)c(OC)cc2[N+](=O)[O-])c([N+](=O)[O-])cc1OC` yielded an Activity of 47%.
The same measure, in the same setting: the result for `CSc1ccccc1CNCCCCCCNCCSSCCNCCCCCCNCc1ccccc1SC` reads 66%.
Compound `COc1ccccc1CNCCCCCCNCCSSCCNCCCCCCNCc1ccccc1OC` [BENEXTRAMINE] showed an Activity of 100%.
Still for that read-out and setting: the result for `COc1cccc([N+](=O)[O-])c1CNCCCCCCNCCSSCCNCCCCCCNCc1c(OC)cccc1[N+](=O)[O-]` reads 42%; that for `O=[N+]([O-])c1ccccc1CNCCCCCCNCCSSCCNCCCCCCNCc1ccccc1[N+](=O)[O-]`, 51%.
Still for that read-out and setting: as for `c1csc(CNCCCCCCNCCSSCCNCCCCCCNCc2cccs2)c1`, the figure is 80%; as for `Clc1cccc(CNCCCCCCNCCSSCCNCCCCCCNCc2cccc(Cl)c2)c1`, 46%; as for `c1coc(CNCCCCCCNCCSSCCNCCCCCCNCc2ccco2)c1`, 100%.
In turn, `Brc1ccc(CNCCCCCCNCCSSCCNCCCCCCNCc2ccc(Br)cc2)cc1` registered an Activity of 34%.
In the case of `Cn1cccc1CNCCCCCCNCCSSCCNCCCCCCNCc1cccn1C`, the Activity turned out to be 100%.
Still for that read-out and setting: the result for `c1cc(CNCCCCCCNCCSSCCNCCCCCCNCc2ccsc2)cs1` reads 17%.
The compound `O=[N+]([O-])c1cccc(CNCCCCCCNCCSSCCNCCCCCCNCc2cccc([N+](=O)[O-])c2)c1` displayed an Activity of 49%.
Still for that read-out and setting: the result for `Fc1cccc(CNCCCCCCNCCSSCCNCCCCCCNCc2cccc(F)c2)c1` reads 73%; that for `Clc1ccc(CNCCCCCCNCCSSCCNCCCCCCNCc2ccc(Cl)c(Cl)c2)cc1Cl`, 39%; that for `c1cncc(CNCCCCCCNCCSSCCNCCCCCCNCc2cccnc2)c1`, 13%.
On the same count and under the same terms, as for `Brc1ccccc1CNCCCCCCNCCSSCCNCCCCCCNCc1ccccc1Br`, the figure is 58%.
On the same count and under the same terms, the result for `Cc1ccc(CNCCCCCCNCCSSCCNCCCCCCNCc2ccc(C)o2)o1` reads 100%; that for `Clc1cc(Cl)cc(CNCCCCCCNCCSSCCNCCCCCCNCc2cc(Cl)cc(Cl)c2)c1`, 44%; that for `Brc1cccc(CNCCCCCCNCCSSCCNCCCCCCNCc2cccc(Br)c2)c1`, 58%.
As for `CS(=O)(=O)c1ccccc1CNCCCCCCNCCSSCCNCCCCCCNCc1ccccc1S(C)(=O)=O`, the Activity stood at 35%.
The compound `Fc1ccccc1CNCCCCCCNCCSSCCNCCCCCCNCc1ccccc1F` showed an Activity of 55%.
On the same count and under the same terms, the result for `c1ccc2ncc(CNCCCCCCNCCSSCCNCCCCCCNCc3cnc4ccccc4c3)cc2c1` reads 36%; that for `COc1ccc(CNCCCCCCNCCSSCCNCCCCCCNCc2ccc(OC)c(OC)c2[N+](=O)[O-])c([N+](=O)[O-])c1OC`, 27%; that for `c1ccc2cc(CNCCCCCCNCCSSCCNCCCCCCNCc3ccc4ccccc4c3)ccc2c1`, 27%.
Compound `O=[N+]([O-])c1c(CNCCCCCCNCCSSCCNCCCCCCNCc2ccc(O)c(O)c2[N+](=O)[O-])ccc(O)c1O` displayed an Activity of 17%.
For the compound `c1ccc2c(CNCCCCCCNCCSSCCNCCCCCCNCc3cccc4ccccc34)cccc2c1`, the Activity was found to be 22%.
In the case of `Fc1ccc(CNCCCCCCNCCSSCCNCCCCCCNCc2ccc(F)cc2)cc1`, the Activity is 100%.
The same measure, in the same setting: as for `O=[N+]([O-])c1ccc(CNCCCCCCNCCSSCCNCCCCCCNCc2ccc([N+](=O)[O-])cc2)cc1`, the figure is 41%; as for `c1ccc2c(CNCCCCCCNCCSSCCNCCCCCCNCc3ccnc4ccccc34)ccnc2c1`, 32%.
The same measure, in the same setting: as for `c1c[nH]c(CNCCCCCCNCCSSCCNCCCCCCNCc2ccc[nH]2)c1`, the figure is 100%; as for `Clc1ccc(CNCCCCCCNCCSSCCNCCCCCCNCc2ccc(Cl)cc2Cl)c(Cl)c1`, 54%; as for `c1cc(CNCCCCCCNCCSSCCNCCCCCCNCc2ccncc2)ccn1`, 11%.
The same measure, in the same setting: as for `c1ccc(CNCCCCCCNCCSSCCNCCCCCCNCc2ccccn2)nc1`, the figure is 78%; as for `O=[N+]([O-])c1cc(O)c(O)cc1CNCCCCCCNCCSSCCNCCCCCCNCc1cc(O)c(O)cc1[N+](=O)[O-]`, 99%.
`Clc1ccc(CNCCCCCCNCCSSCCNCCCCCCNCc2ccc(Cl)cc2)cc1` showed an Activity of 50%.
Compound `COc1c(C)cccc1CNCCCCCCNCCSSCCNCCCCCCNCc1cccc(C)c1OC` yielded an Activity of 59%.
